In ChEMBL document CHEMBL1124692, “Synthesis of a tritium-labeled indolidan analogue and its use as a radioligand for phosphodiesterase-inhibitor cardiotonic binding sites” (J Med Chem, 1989):

Columns and labels:
[1] = (§1) Displacement [3H]LY-186,126 from phosphodiesterase 4 of myocardial vesicles; format: tissue-based, Canis lupus familiaris, Myocardium
How it was run: (§2)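 Canine ventricular myocardial vesicles (mixed sarcolemmal and SR; stored at –80 °C), about 100 μg protein, incubated 60 min at 25 °C in 50 mM Tris-Cl pH 7.4, 5 mM MgCl2, 0.01% BSA with 10 nM [3H]-LY186126 (79.2 Ci/mmol). Competitors in DMSO were tested at 0.003–100 μM in half-log steps. Samples were filtered on GF/C and washed with cold phosphate. Specific binding is the part displaced by 100 μM indolidan. Run in triplicate; Ki from nonlinear least-squares fits.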

[2] = molecular target: T1, Phosphodiesterase 4 (Homo sapiens, UniProt P27815+Q08499+Q07343+Q08493); test: Inhibition of sarcoplasmic reticulum Phosphodiesterase 4; format: protein assay, Canis lupus familiaris
[3] = molecular target: T1, Phosphodiesterase 4; test: Binding affinity for sarcoplasmic reticulum phosphodiesterase 4 of canine ventricle; format: protein assay, Canis lupus familiaris; conditions: target entry is the homologue from another species
[4] = molecular target: T1, Phosphodiesterase 4; test: Binding affinity for Phosphodiesterase 4 of canine myocardial vesicles; format: protein assay, Canis lupus familiaris; conditions: target entry is the homologue from another species; how it was run: as §2
[5] = molecular target: T1, Phosphodiesterase 4; test: as §1; format: tissue-based, Canis lupus familiaris, Myocardium; how it was run: as §2

| Compound | IC50 [2] | Ki [5] | further results |
| --- | --- | --- | --- |
| O=C1CCC(c2ccc3c(c2)CCC(=O)N3)=NN1 | – | – | Ki [1]: 2.5 nM |
| CC1CC(=O)NN=C1c1ccc2c(c1)C(C)(C)C(=O)N2C (centres undefined) | 120 nM | – | Kd [3]: 3.9 nM; Kd [4]: 4.1 nM |
| CN1N=C(c2ccc3c(c2)CC(=O)N3)CCC1=O | – | 61400 nM | – |
| CC1CC(=O)NN=C1c1ccc2c(c1)C(C)(C)C(=O)N2 (centres undefined) | – | 0.54 nM | – |
| CN1C(=O)C(C)(C)c2cc(C3=NNC(=O)CC3)ccc21 | 760 nM | – | – |
| CC1(C)C(=O)Nc2ccc(C3=NNC(=O)CC3)cc21 [INDOLIDAN] | 150 nM | 5.4 nM | – |
